ROMK primary: ROMK potassium channel modulators, primary screen, cell-based, thallium flux, MLSMR library; ATP-sensitive inward rectifier potassium channel 1 (Homo sapiens), P48048; Tet-inducible ROMK, thallium flux fluorescence; actives lie on both sides; B-score at 10 µM; hit rate 2% among 130,000;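 active = signal ratio slope over the read window, or its plate-corrected B-score, at least 3 SD from the plate mean, either direction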;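 also: B-score of the F/F0 ratio slope over 7 to 12 s after thallium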
ABCB1 block: ABCB1 efflux pump inhibitors, primary screen, cell-based, multiplex, flow cytometry, ABCG2 counter-screen; CCRF-Adr cells, JC-1 efflux; hit rate 0.067% among 190,000; inhibition, % at 6.6 µM; ATP-dependent translocase ABCB1 (Homo sapiens), P08183; in the data active = inhibition above about 40%;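 also: higher value means more JC-1 retained so stronger ABCB1 efflux block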
Biofilm kill mix: clotrimazole potentiators killing C. albicans biofilm, primary screen, 4-compound mixtures; C. albicans biofilm persisters + clotrimazole, fluorescence viability; primary screen in compound mixtures of four per well; inhibition, % at 7.6 µM; hit rate 0.02% among 120,000; AID 1242, 2008;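 active = inhibition above 30.3% in the primary screen of four-compound pools, then above 30% when the compound was retested; inconclusive = passed the primary limit but could not be retested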;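 also: compounds exposed to preformed 24 h biofilms for 48 h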
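Test system: C. albicans biofilms. Buffer or medium: RPMI/MOPS medium, pH 7.0. Timing: 48 h compound exposure at 37 °C. Technique: Alamar Blue fluorescence. Evaluation: percent inhibition of biofilm viability.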
TRPN1 ag: zebrafish TRPN1 channel agonists, primary screen, cell-based, HEK293, calcium fluorescence; HEK293 zebrafish TRPN1-YFP, Fluo-8 calcium fluorescence; 100% = response to 87 µM carbachol; activation, % at 3 µM; hit rate 0.18% among 220,000; AID 1424, 2008;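 active = activation above its plate's cutoff, the mean activation of test wells on that plate plus 3 SD, cut at about 19% in these data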
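System: zebrafish TRPN1-YFP in HEK293 cells / Dosing: 3 µM single point / Timing: dye loading 1 h at 37 °C, then 30 min room temperature / Signal: Fluo-8 calcium fluorescence, excitation 470-495 nm, emission 515-575 nm / Read-out basis: percent activation from peak over basal fluorescence ratio, control-normalized / Control set: high carbachol 87 µM, low DMSO alone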
ABCG2 inh: ABCG2 efflux pump inhibitors, primary screen, multiplex with ABCB1, IgMXP3 cells, flow cytometry | Broad substrate specificity ATP-binding cassette transporter ABCG2 (Homo sapiens), Q9UNQ0 | JC-1 efflux | inhibition, % at 6.6 µM | hit rate 0.1% among 190,000 | AID 1325, 2008;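 active = inhibition above 80%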
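Incubation: cells with compound and JC-1, 10 min at 25 °C, rotating, no wash / Test system: IgMXP3 (ABCG2) plus far-red-tagged CCRF-Adr (ABCB1) cells / Compound dosing: one concentration, 6.6 µM final / Also added: JC-1 fluorescent substrate / Evaluation: efflux inhibition in percent versus controls / Detection: flow cytometry, 530 nm JC-1 signal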
TRPML3 agonist: human TRPML3 channel agonists, primary screen, cell-based, HEK293 TRPML3-YFP, Fluo-8 calcium fluorescence, 3 µM; 100% = the carbachol control signal; activation, % at 3 µM; hit rate 0.29% among 220,000; AID 1448, 2008;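 active = activation above its plate's cutoff, the mean activation of the plate's test wells plus 3 SD, cut at about 12% in these data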
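Material: HEK293 cells stably carrying human TRPML3-YFP; compound dosing: single dose, 3 µM final nominal compound, 0.3% DMSO final; incubation: 1-h 37 °C dye load, 5-s basal, 120-s post-compound reads; technique: Fluo-8 intracellular calcium fluorescence, excitation 470-495 nm, emission 515-575 nm; read-out basis: percent activation from peak-to-basal fluorescence ratio, scaled between DMSO and carbachol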
ROMK hit retest: ROMK channel modulator hit retest, confirmation, cell-based, thallium flux, duplicate, resupplied hits; shares compounds with ROMK primary; fluorescence ratio; stronger effect = lower value; normalized thallium flux (F/F0 slope) at 10 µM; hit rate 54% among 3,000;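 active = Flux at 10 µM at least 3 SD below or above vehicle control mean in one or both replicates; inconclusive = no clear call, values can overlap the other calls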
Hits are given with their value; – = inactive; ? = inconclusive; · = no result given. The sample as a whole holds a higher share of hits than the screen did.

SMILES	ROMK primary	ABCB1 block	Biofilm kill mix	TRPN1 ag	ABCG2 inh	TRPML3 agonist	ROMK hit retest
Cc1c(C=N)c(O)n(C)c(=O)c1C#N	–	·	–	–	·	–	·
COC(Cn1c2c(c3cc(C)ccc31)CCCC2NCc1ccccc1)OC (centres undefined)	-3.9	·	–	–	·	–	0.066
Cc1cc(/C=N/NC(=O)c2ccncc2)c(C)n1-c1cccc(C(F)(F)F)c1	·	·	–	–	·	–	·
CCC(C)C(NC(N)=O)C(=O)Nc1ccc(OCc2ccccc2)cc1 (centres undefined)	–	·	–	–	·	–	·
O=C(/C=C/c1cccs1)c1ccc(Br)cc1	·	–	·	–	–	–	·
CCc1ccc(S(=O)(=O)/N=C2\C=CC(=O)c3ccccc32)cc1	·	–	–	–	–	–	·
Cc1ccc(Cn2c(CN3CCN(C(=O)c4ccco4)CC3)nc3c2c(=O)n(C)c(=O)n3C)cc1	2.57	–	·	–	–	–	–
O=C(O)c1sccc1SCc1ccc(Cl)cc1Cl	·	–	·	–	–	–	·
CCCCOc1ccc(-c2cc(C(F)(F)F)c(C#N)c(SCC(=O)O)n2)cc1	–	–	–	–	–	–	·
CC(C)c1ccc(NC(=O)C2CC(=O)Nc3nc4ccccc4n32)cc1 (centres undefined)	·	·	–	–	·	–	·
CCC(=O)Oc1ccc2c(c1)O/C(=C\c1ccco1)C2=O	-7.4	·	–	–	·	–	0.051
CCN(CC)S(=O)(=O)c1ccc(N2CCOCC2)c(NC(=O)Cc2ccc(Cl)cc2)c1	·	–	–	–	–	–	–
N#CC1=C(N)C(C#N)(C#N)C(c2cccnc2)C2COCC=C12 (centres undefined)	-6.1	–	·	–	–	–	0.057
COc1ccc(Cn2c(=O)[nH]c3cc(C(=O)N4CCN(Cc5ccccc5)CC4)ccc3c2=O)cc1	·	–	·	–	–	–	–
CN(Cc1ccccc1)C(=O)c1ccccc1Br	-2.83	–	–	–	–	–	0.0662
COc1ccc(C(=O)Nc2ccc3c(c2)nc(CCNC(C)=O)n3C)cc1	3	–	·	–	–	–	–
CCN(CC(=O)Nc1cccc(C#N)c1)CC(=O)Nc1cccc(OC)c1	–	–	–	–	–	–	·
COc1ccccc1C1NC=C([N+](=O)[O-])C=C1[N+](=O)[O-] (centres undefined)	·	–	–	–	–	–	0.051
CCC(C(=O)Nc1nccs1)(C(F)(F)F)C(F)(F)F	–	–	·	–	–	–	?
COc1ccc(-n2c(C)c([N+](=O)[O-])c3ccc(O)c(CN4CCCCC4)c32)cc1	–	–	·	–	–	–	·
O=C(Nc1cccc(-c2cn3cccnc3n2)c1)c1ccc(Br)o1	·	–	·	–	–	–	?
Cc1ccc(S(=O)(=O)/N=C(\Nc2cc(C)on2)c2ccc(Cl)cc2)cc1	–	–	–	–	–	–	·
Cc1ccc(C(c2nnnn2C(C)(C)C)N2CCN(C3CCCC3)CC2)cc1 (centres undefined)	-5	–	·	–	–	–	–
c1ccc(-n2cc(CNCCc3cscn3)c(-c3ccc4c(c3)OCO4)n2)cc1	-3.1	–	–	–	–	–	0.0504
Cc1ccc(N=C2NC(=O)/C(=C/c3cn(C)c4ccccc34)S2)cc1C	-3.4	–	–	–	–	–	?
SMILES	ROMK primary	ABCB1 block	Biofilm kill mix	TRPN1 ag	ABCG2 inh	TRPML3 agonist	ROMK hit retest
O=C(O)CC1(CC(=O)Nc2ccc3sccc3c2)CCCCC1	·	·	–	–	·	–	·
COCCN=c1scc(-c2ccco2)n1/N=C/c1ccc(O)c(O)c1O	3.23	–	–	–	–	–	–
CC(C)n1c(SCC(=O)Nc2ccccc2N2CCOCC2)nc2c1c(=O)n(C)c(=O)n2C	·	–	–	–	–	–	·
CCOC(=O)Cc1csc(NC(=O)CSc2ncnc3c2cnn3-c2ccccc2Cl)n1	·	–	·	–	–	–	0.0541
Nc1nc(-c2ccc(F)cc2)cc(C(F)(F)F)n1	–	–	·	–	–	–	·
CC(C)(C)n1nc2c(c1NC(=O)Cc1ccccc1)CS(=O)(=O)C2	–	–	–	–	–	–	·
Cc1cc(/C=N/NC(=O)c2cccc(F)c2)c(C)n1-c1ccccc1	4.8	–	–	–	–	–	–
CC(=O)OCC(=O)Nc1ccc([N+](=O)[O-])cc1Cl	–	–	–	–	–	–	·
CSc1cccc(NC(=S)NCCCN2CCN(c3ccc(F)cc3)CC2)c1	-2.7	–	–	–	–	–	0.053
COCCN(C(=S)Nc1c(C)cc(C)cc1C)C(C)c1cccnc1 (centres undefined)	–	–	–	–	–	–	·
CC(C)N1CCN(Cc2ccccc2-c2ccco2)CC1CCO (centres undefined)	–	–	–	–	–	–	·
Cc1ccccc1NC(=S)N(CCCN1CCC(C)CC1)Cc1ccco1	-2.52	–	–	–	–	–	0.0655
C=CCNC(=O)/C(C#N)=C/c1ccc(SC)cc1	-4.51	–	–	–	–	–	0.0528
Cc1cc(C)c(C)c(S(=O)(=O)Nc2ccccc2C(=O)NCCCN2CCOCC2)c1C	–	–	–	–	–	–	·
Cc1cc2nc(-c3ccc4c(c3)CCC4)ccn2n1	–	–	–	–	–	–	·
O=C1NC(=S)S/C1=C\c1ccc(SCc2ccccc2)o1	–	–	–	–	–	–	·
Cc1cccn2c(CNC3CCCc4ccccc43)c(C(=O)N3CCCCC3)nc12 (centres undefined)	-3	–	–	–	–	–	0.061
COc1cc(O)c(/C=N/NC(=O)c2ccncc2)c(OC)c1[N+](=O)[O-]	–	–	–	–	–	–	·
C(#Cc1ccccc1)C[N+]1(CC#Cc2ccccc2)CCCCC1	–	–	–	–	–	–	·
Nc1c(C(=O)Nc2ccc(F)cc2)sc(=S)n1-c1ccccc1F	–	–	–	–	–	–	·
CCOC(=O)Cn1c(=N)n(CCOc2ccc3ccccc3c2)c2ccccc21	-4.2	–	·	–	–	–	0.056

Bioassay records from PubChem BioAssay.
